Data taken from ChEMBL document CHEMBL2016520, “Design, synthesis, molecular docking and biological evaluation of new dithiocarbamates substituted benzimidazole and chalcones as possible chemotherapeutic agents” (Bioorg Med Chem Lett, 2012).

System: Cicer arietinum
Assay: Antimitotic activity against chick pea seeds assessed as inhibition of germinating root growth after 7 days
Type: functional, organism-based
Details: 168 h
In short: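 Seeds germinated in Petri dishes on filter paper for 7 days, with the paper moistened every 24 h with drug solution. One dish held DMSO as control and one held cisplatin as the standard. Radicle length was measured in cm on day 7, and percent growth inhibition was calculated against the mean of the DMSO-treated control.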

SMILES	IC50
S=C(SCc1nc2ccccc2[nH]1)N1CCOCC1	1890 nM
CCCNC(=S)SCc1nc2ccccc2[nH]1	2290 nM
O=C(CC(SC(=S)Nc1nc2ccccc2s1)c1ccccc1)c1ccccc1 (stereo not drawn)	1520 nM
CCCCNC(=S)SCc1nc2ccccc2[nH]1	2110 nM
S=C(SCc1nc2ccccc2[nH]1)N1CCCC1	1800 nM
O=C(CC(SC(=S)N1CCCC1)c1ccccc1)c1ccccc1 (stereo not drawn)	1670 nM
CN(C)C(=S)SC(CC(=O)c1ccccc1)c1ccccc1 (stereo not drawn)	2430 nM
O=C(CC(SC(=S)N1CCCCC1)c1ccccc1)c1ccccc1 (stereo not drawn)	1850 nM
O=C(CC(SC(=S)N1CCOCC1)c1ccccc1)c1ccccc1 (stereo not drawn)	1650 nM
CCN(CC)C(=S)SC(CC(=O)c1ccccc1)c1ccccc1 (stereo not drawn)	1840 nM
CCN(CC)C(=S)SCc1nc2ccccc2[nH]1	1860 nM
CN(C)C(=S)SCc1nc2ccccc2[nH]1	2120 nM
S=C(SCc1nc2ccccc2[nH]1)N1CCCCC1	1660 nM
